An excerpt weighted towards active compounds, which were near 2.5% of everything screened.
CDK5 inh: inhibitors of human CDK5/p35 kinase, primary screen, biochemical, single concentration. Cyclin-dependent kinase 5 (Homo sapiens) + Cyclin-dependent kinase 5 activator 1 (Homo …. Recombinant CDK5/p35, ADP-Glo luminescence, 60 min. inhibition, % at 10 µM. 330,000 tested, 0.01% active;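 active = highest replicate inhibition of at least 50% and at least 75% of replicates reaching 50%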
NSD2 HMT inh: NSD2 histone methyltransferase inhibitors, primary screen, biochemical, AlphaScreen, single concentration, set 2 | 310,000 tested, 0.54% active | inhibition, % at 12.5 µM | NSD2 peptide methylation, 120 min | Histone-lysine N-methyltransferase NSD2 (Homo sapiens), O96028
SR-BI uptake up: activators of SR-BI mediated DiI-HDL uptake, primary screen, ldlA[mSR-BI] CHO cells, DiI fluorescence | 3 h; 100 = double the neutral-control signal | activation, % at 12.5 µM | 320,000 tested, 0.096% active | AID 504775, 2011;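 active = mean replicate activation of at least 60% and every replicate at or above 60%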
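System: CHO ldlA[mSR-BI] cells / Medium: HEPES-buffered (25 mM, pH 7.4) F12 plus 0.5% BSA / Probe or stimulus: labelled HDL, 10 µg/mL / Doses: single compound concentration, delivered by pin transfer / Schedule: 3 h, 37 °C / Measured by: DiI fluorescence, bottom read / Measure: cell-associated DiI fluorescence as measure of HDL uptake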
DYRK1A inh: rat Dyrk1A kinase inhibitors, primary screen, biochemical, single point, plate reader; inhibition, % at 12.5 µM; ADP-Glo luminescence, NFATc1 peptide; Dual specificity tyrosine-phosphorylation-regulated kinase 1A (Rattus norvegicus), Q63470; AID 504441, 2011; 310,000 tested, 0.43% active
SR-BI HDL uptake: inhibitors of SR-BI mediated HDL lipid uptake, primary screen, ldlA[mSR-BI] cells, fluorescence, single point. ldlA[mSR-BI] CHO cells, DiI-HDL uptake fluorescence, 3 h. AID 488896, 2010. inhibition, % at 12.5 µM. Scavenger receptor class B member 1 (Mus musculus), Q61009. 320,000 tested, 0.96% active;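 active = mean replicate inhibition of at least 70% and a set share of replicates each scoring 70 or more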
dFosB activator: activators of delta FosB homodimer, primary screen, biochemical, fluorescence polarization, TAMRA-CDK5 oligo, single point; purified delta FosB; percent of positive-control signal above neutral wells; AID 493131, 2011; Protein FosB (Mus musculus), P13346; 340,000 tested, 0.99% active; activation, % at 25 µM;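 active = mean activation above about 17%, with every replicate also reaching it, limit read from the data, passing the limit was not always enough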
Target sequence (P13346 whole entry, looked up): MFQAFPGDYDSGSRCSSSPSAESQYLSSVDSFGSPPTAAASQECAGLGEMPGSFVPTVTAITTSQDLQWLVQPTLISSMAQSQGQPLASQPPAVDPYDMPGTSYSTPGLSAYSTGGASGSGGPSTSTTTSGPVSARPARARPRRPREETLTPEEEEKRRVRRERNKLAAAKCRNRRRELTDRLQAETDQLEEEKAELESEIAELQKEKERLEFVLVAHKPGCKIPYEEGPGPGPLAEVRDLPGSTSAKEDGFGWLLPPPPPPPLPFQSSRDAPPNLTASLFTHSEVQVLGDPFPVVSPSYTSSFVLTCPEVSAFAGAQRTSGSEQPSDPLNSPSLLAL
Alpha artifact: AlphaScreen signal interference with preloaded methylated product, dose response, artefact control for NSD2 inhibitor project, biochemical, cherry-picked samples. 1,500 tested, 9.4% active. shares compounds with NSD2 HMT inh. AlphaScreen artifact counterscreen, preloaded methylated H4 peptide. AC35, µM (doses to about 10 µM); call rule not given here
Large screens that a line does not name were inactive (follow-up assays come after a bar, where shown). Cut-off read from the data, not from the text of the source, unless noted: active = inhibition above about 50%; inactive = the rest.

CCN(CC)CCNC(=O)CN1C(=O)COc2ccc(S(=O)(=O)N3CCOCC3)cc21	NSD2 HMT inh 81 | Alpha artifact inactive
O=C(NCc1ccco1)c1ccc2c(=O)n(Cc3ccco3)c(SCC(=O)N3CCCC3)nc2c1	none (no result: NSD2 HMT inh)
O=C(Cn1c2ccc(F)cc2c2nc3n(c(=O)c21)CCS3)Nc1ccccc1F	none (no result: CDK5 inh, SR-BI uptake up, DYRK1A inh, SR-BI HDL uptake, dFosB activator)
Cc1nn(C)cc1S(=O)(=O)N1CCN(c2ccccc2)CC1	none
CC(C)(C)NC(=O)COC(=O)c1ccc2c(c1)C(=O)N(Cc1ccco1)C2=O	NSD2 HMT inh 75 | Alpha artifact inactive
CSc1nnc2c(n1)OC=Nc1ccccc1-2	NSD2 HMT inh 67 | Alpha artifact inactive
c1coc(C2=NCCc3ccccc32)c1	none
O=C(NCCCN1CCCC1=O)Nc1ccc(Cl)cc1Cl	NSD2 HMT inh 50 | Alpha artifact inactive
COc1ccc(CCCc2n[nH]c(=S)n2C)cc1C	NSD2 HMT inh 52.3 | Alpha artifact inactive
CCOc1ccc(S(=O)(=O)N2CCC(C(=O)N3CCN(Cc4ccccc4)CC3)CC2)cc1	none
COCCNc1nc(-c2cc(C)n(CCc3ccc(OC)cc3)c2C)cs1	none
CCOC(=O)c1c(NC(=O)C2CCCO2)sc(C(N)=O)c1C (stereo unspecified)	none
O=C(N/N=C/c1cccnc1)c1cc2ccccc2o1	none
O=C(CSc1nnc(COc2ccccc2)n1-c1ccccc1)Nc1ccc2c(c1)OCO2	none (no result: CDK5 inh, SR-BI uptake up, DYRK1A inh, SR-BI HDL uptake, dFosB activator)
CC1CCCCC12NC(=O)N(CC(=O)NC(=O)NCc1ccco1)C2=O (stereo unspecified)	NSD2 HMT inh 121 | Alpha artifact inactive
COc1ccc(C)cc1NC(=O)CCNC(=O)Cn1cnc2ccccc2c1=O	NSD2 HMT inh 90 | Alpha artifact inactive
CCOc1ccccc1CNC(=O)C1CCN(c2nn3c(=O)cc(C)nc3s2)CC1	none
CC(C)N(C(=S)Nc1ccc(S(=O)(=O)N2CCOCC2)cc1)c1ccccc1	none (no result: CDK5 inh, SR-BI uptake up, DYRK1A inh, SR-BI HDL uptake, dFosB activator)
O=C1CN(C(=O)COC(=O)c2ccc([N+](=O)[O-])s2)c2ccccc2N1	NSD2 HMT inh 60 | Alpha artifact inactive
Cc1cc(C)n(-c2ccc(C(=O)Nc3cc(C(F)(F)F)ccc3N3CCOCC3)cc2)n1	none
Cc1ccc(S(=O)(=O)N2CCCC(N3CCOCC3)C2)cc1Cl (stereo unspecified)	NSD2 HMT inh 53 (no result: DYRK1A inh) | Alpha artifact inactive
COc1ccc(-c2cc(C(=O)Nc3ccccc3O)c3ccccc3n2)cc1OC	none
O=C(CCCN1C(=O)/C(=C\c2ccco2)SC1=S)Nc1ccc(O)cc1C(=O)O	NSD2 HMT inh 103.6 | Alpha artifact inactive
COc1ccc(/C=C(\C#N)C(=O)N2COCC2(C)C)cc1	NSD2 HMT inh 59.4 | Alpha artifact inactive
CCN(CC)C(=O)COC(=O)C1=NN(c2cc(C)ccc2C)C(=O)CC1	NSD2 HMT inh 59 | Alpha artifact inactive
COc1cnc(-c2ccccn2)nc1Oc1cccc(C(F)(F)F)c1	NSD2 HMT inh 54.9 | Alpha artifact inactive
COc1ccc(S(=O)(=O)Nc2cc(SCC(=O)O)c(O)c3ccccc23)cc1	NSD2 HMT inh 121.1 | Alpha artifact inactive
O=C(Nc1ccc(Cl)cc1)Nc1nc(-c2ccccc2O)cs1	none (no result: NSD2 HMT inh, SR-BI uptake up, SR-BI HDL uptake)
Cc1cc(-c2ccc(C)c(S(=O)(=O)N3CCN(c4ccccn4)CC3)c2)on1	NSD2 HMT inh 131 | Alpha artifact inactive
COc1ccc(-n2cnc3sc4c(c3c2=O)CCCC4)cc1	none
Nc1nnc2c(n1)CCCC2	NSD2 HMT inh 58.4 | Alpha artifact inactive
Cc1c(C)c2cc(Cl)c(O)c(CN(C)C)c2oc1=O	NSD2 HMT inh 118.7 | Alpha artifact inactive
CCc1c(C)nc2ncnn2c1Nc1ccc(C)cc1	NSD2 HMT inh 55 | Alpha artifact inactive

From PubChem BioAssay
